Assay results published in ChEMBL document CHEMBL1151755, “Crystal structure of the peroxisome proliferator-activated receptor gamma (PPARgamma) ligand binding domain complexed with a novel partial agonist: a new region of the hydrophobic pocket could be exploited for drug design” (J Med Chem, 2008).
Activity calls are given as the source filed them. The calls are words filed in the database; no cut-off is given here.

What was measured:
[1] = molecular target: T1, Peroxisome proliferator-activated receptor alpha (Mus musculus) (UniProt P23204); test: (§1) Agonist activity at mouse PPARalpha ligand binding domain expressed in human Hep G2 cells co-transfected with Gal4-DBD by luciferase reporter gene assay; assay type: cell-based; settings: HepG2
T1 sequence (whole entry): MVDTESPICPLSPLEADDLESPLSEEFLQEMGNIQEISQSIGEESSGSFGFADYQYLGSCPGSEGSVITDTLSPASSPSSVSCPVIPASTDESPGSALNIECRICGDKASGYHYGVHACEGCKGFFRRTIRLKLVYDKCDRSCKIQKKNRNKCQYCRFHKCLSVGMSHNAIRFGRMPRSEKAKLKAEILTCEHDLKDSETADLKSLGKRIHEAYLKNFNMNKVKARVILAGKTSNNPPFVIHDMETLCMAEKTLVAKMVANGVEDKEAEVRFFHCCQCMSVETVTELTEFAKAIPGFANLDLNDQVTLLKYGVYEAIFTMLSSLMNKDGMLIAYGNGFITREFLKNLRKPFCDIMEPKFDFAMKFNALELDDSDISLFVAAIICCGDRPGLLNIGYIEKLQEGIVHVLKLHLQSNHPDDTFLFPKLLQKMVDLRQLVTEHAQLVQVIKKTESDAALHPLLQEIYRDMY

[2] = molecular target: T2, Peroxisome proliferator-activated receptor alpha (Homo sapiens) (UniProt Q07869); test: Agonist activity at human PPARalpha ligand binding domain expressed in human Hep G2 cells co-transfected with Gal4-DBD by luciferase reporter gene assay; assay type: cell-based; settings: HepG2
T2 sequence (whole entry): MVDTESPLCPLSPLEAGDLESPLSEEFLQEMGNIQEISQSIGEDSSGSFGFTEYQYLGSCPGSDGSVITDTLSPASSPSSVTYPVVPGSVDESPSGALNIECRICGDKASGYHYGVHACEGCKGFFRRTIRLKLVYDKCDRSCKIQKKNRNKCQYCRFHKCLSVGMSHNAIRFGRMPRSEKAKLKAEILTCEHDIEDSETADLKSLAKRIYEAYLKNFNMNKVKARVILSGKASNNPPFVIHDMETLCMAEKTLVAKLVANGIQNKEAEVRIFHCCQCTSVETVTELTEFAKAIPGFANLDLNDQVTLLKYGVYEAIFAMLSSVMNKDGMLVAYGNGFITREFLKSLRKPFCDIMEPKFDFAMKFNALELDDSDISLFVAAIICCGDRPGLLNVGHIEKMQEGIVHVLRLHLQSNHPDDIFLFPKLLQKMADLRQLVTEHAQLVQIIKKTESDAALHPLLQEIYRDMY
Summary of the method: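 Gal4-LBD fusion vector (50 ng) was co-transfected with pGal4UAS-luciferase (100 ng) and pCMVβ β-galactosidase normalizer (300 ng) into HepG2 cells by calcium phosphate for 4 h. Cells were washed, then given serum-free DMEM/F-12 with ligand or 0.1% ethanol vehicle for 20 h. Luciferase was normalized to β-galactosidase.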

[3] = molecular target: T3, Peroxisome proliferator-activated receptor alpha (Mus musculus, UniProt P23204); test: as §1; assay type: cell-based, HepG2
T3 sequence (P23204 whole entry): T1 sequence (whole entry)

[4] = molecular target: T4, Oxysterols receptor LXR-alpha (Homo sapiens) (UniProt Q13133); test: Increase in transcriptional activity of LXRalpha ligand binding domain expressed in human Hep G2 cells co-transfected with Gal4-DBD by luciferase reporter gene assay; assay type: cell-based; settings: HepG2
T4 sequence (whole entry): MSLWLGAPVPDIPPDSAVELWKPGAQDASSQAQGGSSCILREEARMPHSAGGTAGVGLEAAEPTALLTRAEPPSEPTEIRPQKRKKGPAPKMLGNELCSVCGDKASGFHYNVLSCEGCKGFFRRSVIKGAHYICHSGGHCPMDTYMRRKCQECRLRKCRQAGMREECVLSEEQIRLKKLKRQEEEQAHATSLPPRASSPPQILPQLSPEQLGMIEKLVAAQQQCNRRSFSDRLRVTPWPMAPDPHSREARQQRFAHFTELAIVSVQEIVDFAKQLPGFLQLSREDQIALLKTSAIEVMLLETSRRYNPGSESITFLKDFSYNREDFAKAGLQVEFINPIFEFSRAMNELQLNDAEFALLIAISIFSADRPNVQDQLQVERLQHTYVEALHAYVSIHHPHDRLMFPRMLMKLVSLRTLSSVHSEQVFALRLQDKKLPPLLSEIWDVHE
Summary of the method: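 HepG2 cells transfected for 4 h by calcium phosphate coprecipitation with 100 ng pGal4UAS-luciferase, 50 ng Gal4-LBD receptor vector and 300 ng CMV-β-galactosidase plasmid for normalization. Cells were washed in PBS, then refed with serum-free DMEM/F-12 containing penicillin/streptomycin and compound or 0.1% ethanol vehicle for 20 h. Luciferase read-out was normalized to β-galactosidase. Experiments were repeated at least three times.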

Row | Activity [1] | Activity [2] | EC50 [3] | Activity [4] | Compound
1 | inactive | inactive |  |  | O=C(O)[C@@H](Cc1ccccc1)Oc1ccc(-c2ccccc2)cc1
2 |  |  | 0.26 µM | inactive | O=C(O)[C@H](Cc1ccccc1)Oc1ccc(-c2ccccc2)cc1
